Source: ChEMBL document CHEMBL3232903, “New pyrazolobenzothiazine derivatives as hepatitis C virus NS5B polymerase palm site I inhibitors” (J Med Chem, 2014)

Tests used:
[1] = Induction of steatosis in human Huh-9-13 cells assessed as intracellular accumulation of […] lipids at 100 uM by Nile Red staining; format: cell-based
[2] = test system: Hepatitis C virus isolate HC-J4; test: Inhibition of RNA-dependent RNA polymerase activity of HCV genotype 1b HC-J4 recombinant N-terminal histidine tagged C-terminal 21 aminoacids truncated NS5B polymerase at 50 uM after 1 hr by standard primer dependent elongation assay
Procedure, shortened: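 Recombinant NS5BCΔ21 genotype 1b in a primer-dependent elongation assay. […] IC50 is the concentration halving enzyme activity in vitro; mean ± SD of two independent experiments in duplicate.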

[3] = Inhibition of RNA-dependent RNA polymerase activity of HCV genotype 1b HC-J4 recombinant N-terminal histidine tagged C-terminal 21 aminoacids truncated NS5B polymerase after 1 hr by standard primer dependent elongation assay; set-up: species or system Hepatitis C virus isolate HC-J4
Procedure, shortened: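 Recombinant NS5BCΔ21 genotype 1b in a primer-dependent elongation assay. IC50 is the concentration halving enzyme activity in vitro; mean ± SD of two independent experiments in duplicate.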

Hepatitis C virus [4] = test: Antiviral activity against HCV genotype 1b I389luc-ubi-neo/NS3-3'/5.1 replicon infected in human Huh5-2 cells assessed as inhibition of virus replication by luciferase assay; format: functional, cell-based, Hepacivirus hominis; details: Huh-5-2
[5] = Cytostatic activity against human Huh5-2 cells carrying HCV genotype 1b I389luc-ubi-neo/NS3-3'/5.1 replicon assessed as reduction in metabolic activity after 72 hrs by MTS assay; format: ADME, cell-based, Huh-5-2; details: huh-5-2, 72 h
Procedure, shortened: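 Replicon-bearing Huh-5-2 cells run in parallel with the antiviral read-out; CC50 is the concentration halving MTS bioreduction to formazan, taken as the antimetabolic effect on host cells; mean ± SD from at least three dose–response curves.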

[6] = Cytotoxicity against human Huh5-2 cells carrying HCV genotype 1b I389luc-ubi-neo/NS3-3'/5.1 replicon assessed as cell morphological changes after 72 hrs by microscopic analysis; format: cell-based; details: huh-5-2, 72 h
Procedure, shortened: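 Huh-5-2 replicon cells examined by microscopy for changes in cell morphology after 72 h of compound treatment.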

[7] = Selectivity index, ratio of CC50 for human Huh5-2 cells to EC50 for HCV genotype 1b I389luc-ubi-neo/NS3-3'/5.1 replicon infected in human Huh5-2 cells; set-up: species or system Huh-5-2
[8] = Apparent permeability of the compound after 5 hrs by PAMPA-GI model analysis; format: physicochemical
Procedure, shortened: (§1)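 PAMPA, gastrointestinal model. Donor 0.5 mM, diluted from 1 mM DMSO stock in phosphate buffer pH 7.4 (0.025 M). Filter coated with 1% w/v phosphatidylcholine in dodecane; acceptor 50% DMSO in buffer. Incubated 5 or 22 h at room temperature with gentle shaking. Both sides analysed by LC-UV at 254 nm, concentration from peak area. Papp in cm/s and % membrane retention calculated by equations; three plates on different days.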

[9] = Apparent permeability of the compound after 22 hrs by PAMPA-GI model analysis; format: physicochemical; procedure, shortened: as §1
[10] = Apparent permeability of the compound assessed as membrane retention after 5 hrs by PAMPA assay; format: physicochemical; procedure, shortened: as §1
[11] = Apparent permeability of the compound assessed as membrane retention after 22 hrs by PAMPA assay; format: physicochemical; procedure, shortened: as §1
[12] = Metabolic stability of the compound in human liver microsomes assessed as unmodified compound remaining after 60 mins; format: ADME; details: read-out: Stability
Procedure, shortened: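 Compound at 50 μM final (DMSO ≤2%) incubated 60 min at 37 °C with human liver microsomal protein (0.2 mg/mL) and an NADPH-generating system in 125 mM phosphate buffer, pH 7.4. Unmodified parent was quantified by LC–MS and reported as percentage remaining.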

[13] = Induction of phospholipidosis in human Huh-9-13 cells assessed as multilamellar bodies formation at 90 uM by monodansylcadaverine staining; format: cell-based
Procedure, shortened: (§2)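 Huh-9-13 cells seeded at 25.000 cells/dish in complete DMEM without G418 at 37 °C, 5% CO2. Next day, compound (90 μM) or DMSO added for 3 days. Then stained 30 min with monodansylcadaverine (50 μM; ex 340/em 530 nm), LipidTOX Red (1/1000; ex 577/em 609 nm) or Nile Red (2 μg/mL; yellow-gold at ex 552/em 636 nm). Imaged by confocal microscopy.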

[14] = Induction of steatosis in human Huh-9-13 cells assessed as intracellular accumulation of neutral lipids at 90 uM by Nile Red staining; format: cell-based; procedure, shortened: as §2
[15] = Induction of steatosis in human Huh-9-13 cells assessed as increase in size of lipid droplets at 90 uM by LipidTOX red staining; format: cell-based; procedure, shortened: as §2
Hepatitis C virus [16] = test: Antiviral activity against HCV genotype 1b […] replicon infected in human Huh9-13 cells assessed as decrease in replicon RNA content by RT-qPCR analysis; format: functional, cell-based, Hepacivirus hominis
Procedure, shortened: (§3)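 Subgenomic genotype 1b HCV replicon cells: Huh-9-13 (Huh-7 background, no luciferase reporter) and HuH6 (different adaptive mutations). EC50 from decrease in replicon RNA measured by RT-qPCR. Host-cell proliferation and metabolism checked in parallel by MTS assay.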

[17] = biological target: RNA-directed RNA polymerase (Hepacivirus hominis, UniProt O39930, P495L); test: Inhibition of RNA-dependent RNA polymerase activity of HCV genotype 1b HC-J4 recombinant N-terminal histidine tagged C-terminal 21 aminoacids truncated NS5B polymerase P495L mutant at thumb site 1 after 1 hr by standard primer dependent elongation assay; set-up: species or system Hepatitis C virus isolate HC-J4
Procedure, shortened: (§4)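 Recombinant NS5BCΔ21 genotype 1b mutants, M414T, M423T and P495L, each run in a primer-dependent elongation assay as for wild-type enzyme. IC50 is the mean ± SD of two independent experiments in duplicate.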

[18] = biological target: RNA-directed RNA polymerase (Hepacivirus hominis, UniProt O39930, M423T); test: Inhibition of RNA-dependent RNA polymerase activity of HCV genotype 1b HC-J4 recombinant N-terminal histidine tagged C-terminal 21 aminoacids truncated NS5B polymerase M423T mutant at thumb site 2 after 1 hr by standard primer dependent elongation assay; set-up: species or system Hepatitis C virus isolate HC-J4; procedure, shortened: as §4
[19] = test system: Hepatitis C virus isolate HC-J4; test: Ratio of IC50 for HCV genotype 1b HC-J4 recombinant N-terminal histidine tagged C-terminal 21 aminoacids truncated NS5B polymerase M414T mutant at palm site 1 to HCV genotype 1b HC-J4 recombinant N-terminal histidine tagged C-terminal 21 aminoacids truncated wild type NS5B polymerase
Procedure, shortened: (§5)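 Fold change is the mutant NS5BCΔ21 IC50 (M414T, M423T or P495L) divided by the wild-type IC50. Both were measured in a primer-dependent elongation assay, from two independent experiments in duplicate.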

[20] = test system: Hepatitis C virus isolate HC-J4; test: Ratio of IC50 for HCV genotype 1b HC-J4 recombinant N-terminal histidine tagged C-terminal 21 aminoacids truncated NS5B polymerase P495L mutant at thumb site 1 to HCV genotype 1b HC-J4 recombinant N-terminal histidine tagged C-terminal 21 aminoacids truncated wild type NS5B polymerase; procedure, shortened: as §5
[21] = test system: Hepatitis C virus isolate HC-J4; test: Ratio of IC50 for HCV genotype 1b HC-J4 recombinant N-terminal histidine tagged C-terminal 21 aminoacids truncated NS5B polymerase M423T mutant at thumb site 2 to HCV genotype 1b HC-J4 recombinant N-terminal histidine tagged C-terminal 21 aminoacids truncated wild type NS5B polymerase; procedure, shortened: as §5
[22] = biological target: RNA-directed RNA polymerase (Hepacivirus hominis, UniProt O39930, M414T); test: Inhibition of RNA-dependent RNA polymerase activity of HCV genotype 1b HC-J4 recombinant N-terminal histidine tagged C-terminal 21 aminoacids truncated NS5B polymerase M414T mutant at palm site 1 after 1 hr by standard primer dependent elongation assay; set-up: species or system Hepatitis C virus isolate HC-J4; procedure, shortened: as §4
Hepatitis C virus [23] = test: Antiviral activity against HCV genotype 1b I389luc-ubi-neo/NS3-3'/5.1 replicon infected in human Huh6 cells assessed as decrease in replicon RNA content by RT-qPCR analysis; format: functional, cell-based, Hepacivirus hominis; details: HuH-6; procedure, shortened: as §3
[24] = Cytostatic activity against human Huh-9-13 cells carrying HCV genotype 1b I389luc-ubi-neo/NS3-3'/5.1 replicon assessed as reduction in metabolic activity after 72 hrs by MTS assay; format: ADME, cell-based
Procedure, shortened: (§6)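 MTS assay measuring bioreduction to formazan, read as host-cell metabolism/proliferation in subgenomic genotype 1b replicon cells. It was run alongside RT-qPCR-based antiviral testing. Huh-9-13 replicon cells lack the luciferase reporter, carry different adaptive mutations and more HCV RNA than Huh-5-2. HuH6 replicon cells use a different host line from Huh-7 and have distinct adaptive mutations. CC50 is the concentration that halves MTS reduction.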

[25] = Cytostatic activity against human Huh6 cells carrying HCV genotype 1b I389luc-ubi-neo/NS3-3'/5.1 replicon assessed as reduction in metabolic activity after 72 hrs by MTS assay; format: ADME, cell-based; procedure, shortened: as §6
[26] = Lipophilicity, log P of the compound by shake flask method; format: physicochemical; details: octanol/water
Procedure, shortened: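 Shake flask: compound dissolved in octanol, then 2.5 mL octanol with 2.5 mL water, sealed and agitated, 10 h to equilibrium. Each phase analysed by HPLC (C18, 50% ACN/50% H2O, 0.8 mL/min, UV).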

Sequence of RNA-directed RNA polymerase (Hepacivirus hominis, UniProt O39930, M423T) (O39930 entry or part of it M423T): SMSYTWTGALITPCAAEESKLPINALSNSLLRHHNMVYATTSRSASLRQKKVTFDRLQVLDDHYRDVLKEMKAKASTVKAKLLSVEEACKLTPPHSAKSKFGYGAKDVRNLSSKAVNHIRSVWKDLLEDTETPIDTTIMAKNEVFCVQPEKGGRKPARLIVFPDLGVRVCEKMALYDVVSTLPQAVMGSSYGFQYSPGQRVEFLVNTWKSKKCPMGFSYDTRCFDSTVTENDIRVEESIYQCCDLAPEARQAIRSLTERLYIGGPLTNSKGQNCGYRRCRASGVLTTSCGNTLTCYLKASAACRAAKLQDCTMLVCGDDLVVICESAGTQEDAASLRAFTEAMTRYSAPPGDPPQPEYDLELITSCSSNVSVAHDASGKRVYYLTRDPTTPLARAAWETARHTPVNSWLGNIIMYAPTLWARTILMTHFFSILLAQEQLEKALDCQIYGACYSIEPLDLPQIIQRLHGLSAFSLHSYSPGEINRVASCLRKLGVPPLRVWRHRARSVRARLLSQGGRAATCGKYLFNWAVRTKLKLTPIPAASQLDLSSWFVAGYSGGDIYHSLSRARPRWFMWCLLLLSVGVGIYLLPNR
Sequence of RNA-directed RNA polymerase (Hepacivirus hominis, UniProt O39930, M414T) (O39930 entry or part of it M414T): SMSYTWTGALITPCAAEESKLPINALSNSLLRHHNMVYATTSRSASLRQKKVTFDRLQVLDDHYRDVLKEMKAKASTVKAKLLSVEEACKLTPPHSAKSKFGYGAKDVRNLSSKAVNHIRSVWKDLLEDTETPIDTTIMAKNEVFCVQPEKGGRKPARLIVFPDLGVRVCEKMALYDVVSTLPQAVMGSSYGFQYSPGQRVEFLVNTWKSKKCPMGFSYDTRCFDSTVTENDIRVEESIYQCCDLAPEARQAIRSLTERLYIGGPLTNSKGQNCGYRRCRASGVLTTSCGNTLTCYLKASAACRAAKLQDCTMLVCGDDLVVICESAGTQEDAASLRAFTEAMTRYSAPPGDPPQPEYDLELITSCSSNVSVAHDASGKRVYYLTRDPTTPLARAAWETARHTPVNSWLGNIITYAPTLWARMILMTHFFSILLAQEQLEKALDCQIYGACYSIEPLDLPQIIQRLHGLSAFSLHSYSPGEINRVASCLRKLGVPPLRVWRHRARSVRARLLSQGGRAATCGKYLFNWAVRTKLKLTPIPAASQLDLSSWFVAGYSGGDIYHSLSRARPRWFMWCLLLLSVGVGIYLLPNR
Sequence of RNA-directed RNA polymerase (Hepacivirus hominis, UniProt O39930, P495L) (O39930 entry or part of it P495L): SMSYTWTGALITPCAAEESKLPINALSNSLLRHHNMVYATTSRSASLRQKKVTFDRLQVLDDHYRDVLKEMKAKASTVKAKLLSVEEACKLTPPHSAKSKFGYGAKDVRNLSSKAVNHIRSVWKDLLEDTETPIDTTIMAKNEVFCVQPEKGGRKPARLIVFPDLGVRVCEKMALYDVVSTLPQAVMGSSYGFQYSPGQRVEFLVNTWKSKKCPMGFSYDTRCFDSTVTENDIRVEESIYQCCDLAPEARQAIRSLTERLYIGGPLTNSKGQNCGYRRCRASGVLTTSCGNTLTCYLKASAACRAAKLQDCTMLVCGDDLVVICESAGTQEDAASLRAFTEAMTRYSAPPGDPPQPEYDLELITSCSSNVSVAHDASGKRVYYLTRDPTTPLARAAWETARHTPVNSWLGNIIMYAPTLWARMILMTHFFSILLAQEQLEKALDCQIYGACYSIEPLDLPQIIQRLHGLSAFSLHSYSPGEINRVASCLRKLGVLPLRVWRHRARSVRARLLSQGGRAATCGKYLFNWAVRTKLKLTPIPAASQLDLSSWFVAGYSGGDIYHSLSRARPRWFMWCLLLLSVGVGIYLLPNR

Structure (SMILES)	inhibition [2]	IC50 [3]	EC50 (Hepatitis C virus [4])	EC90 (Hepatitis C virus [4])	CC50 [5]	Activity [6]	Ratio CC50/EC50 [7]	other results
CN1c2c(C(=O)Nc3ccc(NS(C)(=O)=O)cc3)nn(-c3ccc(Cl)cc3)c2-c2ccccc2S1(=O)=O	> 50%	7.9 µM	8.1 µM	23.3 µM	> 224 µM	Non-toxic	>28	Activity [1]: Toxic
CN1c2c(C(=O)Nc3ccc(NS(C)(=O)=O)cc3)nn(-c3cccc(Cl)c3)c2-c2ccccc2S1(=O)=O	> 50%	4.3 µM	9.8 µM	41 µM	> 179 µM	Toxic	>18	Papp [8]: 2.3 ×10⁻⁶ cm/s; Papp [9]: 4.2 ×10⁻⁶ cm/s; R% [10]: 7.3%; R% [11]: 3.2%; remaining at 1 h [12]: 99.9%; Activity [13]: Non-toxic; Activity [14]: Toxic; Activity [15]: Toxic; EC50 (Hepatitis C virus [16]): 7.6 µM; IC50 [17]: 5.1 µM; IC50 [18]: 9.3 µM; Ratio IC50 [19]: 29.7; Ratio IC50 [20]: 1.2; Ratio IC50 [21]: 2.2; IC50 [22]: 128 µM; EC50 (Hepatitis C virus [23]): 14 µM; CC50 [24]: > 90 µM; CC50 at 72 h [25]: > 90 µM; logP [26]: 2.11
CN1c2c(C(=O)Nc3ccc(OCC(N)=O)cc3)nn(-c3cccc(F)c3)c2-c2ccccc2S1(=O)=O	< 50%	> 50 µM	15 µM	34 µM	> 192 µM	Toxic	>13	–
CN1c2c(C(=O)Nc3ccc(NS(C)(=O)=O)cc3)nn(-c3ccc(Cl)c(C(F)(F)F)c3)c2-c2ccccc2S1(=O)=O	< 50%	> 50 µM	6.4 µM	–	> 160 µM	Toxic	>25	–
CN1c2c(NC(=O)c3ccc(NS(C)(=O)=O)cc3)nn(-c3cccc(F)c3)c2-c2ccccc2S1(=O)=O	< 50%	> 50 µM	80.8 µM	–	160 µM	Toxic	2.3	–
CN1c2c(C(=O)Nc3ccc(NS(C)(=O)=O)cc3)nn(-c3ccc(C(F)(F)F)cc3)c2-c2ccccc2S1(=O)=O	> 50%	36.3 µM	7.3 µM	31.2 µM	> 169 µM	Toxic	>23	–
CN1c2c(C(=O)Nc3ccc(NS(C)(=O)=O)cc3)nn(-c3ccc(F)c(F)c3)c2-c2ccccc2S1(=O)=O	> 50%	25.4 µM	13.9 µM	–	138 µM	Toxic	9.9	–
CN1c2c(C(=O)Nc3ccc(NS(C)(=O)=O)cc3)nn(-c3ccc(Br)cc3)c2-c2ccccc2S1(=O)=O	> 50%	12.1 µM	7.4 µM	21 µM	> 166 µM	Toxic	>22	–
Cc1ccc(-n2nc(C(=O)Nc3ccc(NS(C)(=O)=O)cc3)c3c2-c2ccccc2S(=O)(=O)N3C)cc1	> 50%	14.7 µM	4.8 µM	19.6 µM	> 186 µM	Non-toxic	39	–
Cc1ccc(-n2nc(C(=O)Nc3ccc(NS(C)(=O)=O)cc3)c3c2-c2ccccc2S(=O)(=O)N3C)cc1C	< 50%	> 50 µM	6.2 µM	20 µM	> 181 µM	Toxic	>29	–
